Activity calls are given as the source filed them. No cut-off for these calls is given here.
System: Staphylococcus aureus
Assay: Antimicrobial activity against Staphylococcus aureus after 24 hrs
Format: functional
Settings: not given
Method in brief: (§1)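 MIC by agar dilution: compound incorporated in nutrient agar at 0.1–256 µg/mL, with poorly soluble surfactants predissolved in minimal DMF and a DMF-matched solvent control. Plates were seeded with nutrient broth starter culture and incubated at 37 °C. Growth was scored visually after 24 h; test medium pH 6.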

For `CCCCCCCCCCCCCC(=O)NCCCC[C@H](N)C(=O)OC.Cl`, which MIC is on record?
The MIC was 157 µM.

With `CCCCCCCCCCCCCCCC(=O)NCCCC[C@H](N)C(=O)OC.Cl` as the compound, how does the MIC read?
Its MIC is 148 µM.

System: Bacillus subtilis
Assay: Antimicrobial activity against Bacillus subtilis after 24 hrs
Format: functional
Settings: not given
Method in brief: as §1

Which MIC does the source give for hexadecyl trimethyl ammonium bromide here?
Its MIC is 44 µM.

For `CCCCCCCCCCCCCC(=O)NCCCC[C@H](N)C(=O)OC.Cl`, which MIC is on record?
The MIC was 157 µM.

With `CCCCCCCCCCCCCCCC(=O)NCCCC[C@H](N)C(=O)OC.Cl` as the compound, how does the MIC read?
Its MIC is 148 µM.

System: not listed separately
Assay: Critical micelle concentration by PGSE-NMR method
Format: physicochemical
Settings: not given
Method in brief: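 Surfactant intradiffusion measured by PGSE-NMR, varying gradient strength, from alkyl-chain CH2 signal intensities, at 25 °C (50 °C for the palmitoyl analogue). CMC taken from fitting the two-site exchange model D_obs = p_mic·D_mic + (1−p_mic)·D_free to the descending part of D versus concentration.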

With `CCCCCCCCCCCCCC(=O)NCCCC[C@H](N)C(=O)OC.Cl` as the compound, how does the CMC read?
Its CMC is 1.6 mM.

For `CCCCCCCCCCCCCCCC(=O)NCCCC[C@H](N)C(=O)OC.Cl`, which CMC is on record?
Its CMC is 0.6 mM.

System: Micrococcus luteus
Assay: Antimicrobial activity against Micrococcus luteus after 24 hrs
Format: functional
Settings: not given
Method in brief: as §1

Which MIC does the source give for hexadecyl trimethyl ammonium bromide here?
Its MIC is 44 µM.

For `CCCCCCCCCCCCCC(=O)NCCCC[C@H](N)C(=O)OC.Cl`, which MIC is on record?
Its MIC is 157 µM.

For `CCCCCCCCCCCCCCCC(=O)NCCCC[C@H](N)C(=O)OC.Cl`, which MIC is on record?
The MIC was 74 µM.

System: Enterococcus hirae
Assay: Antimicrobial activity against Enterococcus hirae after 24 hrs
Format: functional
Settings: not given
Method in brief: as §1

With `CCCCCCCCCCCCCC(=O)NCCCC[C@H](N)C(=O)OC.Cl` as the compound, how does the MIC read?
Its MIC is 157 µM.

Which MIC does the source give for `CCCCCCCCCCCCCCCC(=O)NCCCC[C@H](N)C(=O)OC.Cl` here?
The MIC was 74 µM.

System: Bacillus cereus
Assay: Antimicrobial activity against Bacillus cereus var. mycoides after 24 hrs
Format: functional
Settings: not given
Method in brief: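 Agar dilution MIC: compounds incorporated into nutrient agar over 0.1–256 µg/mL; poorly soluble ones first dissolved in minimal DMF, then diluted into medium, with a DMF-supplemented solvent control. Inoculated from a nutrient broth starter culture to a final ca. 5 × […] CFU/mL. Incubated 24 h at 37 °C; growth scored visually against a compound-free control.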

With `CCCCCCCCCCCCCC(=O)NCCCC[C@H](N)C(=O)OC.Cl` as the compound, how does the MIC read?
Its MIC is 157 µM.

With `CCCCCCCCCCCCCCCC(=O)NCCCC[C@H](N)C(=O)OC.Cl` as the compound, how does the MIC read?
Its MIC is 148 µM.

System: Klebsiella aerogenes
Assay: Antimicrobial activity against Enterobacter aerogenes at […] after 24 hrs
Format: functional, organism-based
Settings: not given

Which Activity does the source give for `CCCCCCCCCCCCCC(=O)NCCCC[C@H](N)C(=O)OC.Cl` here?
The Activity was “inactive”.

Which Activity does the source give for `CCCCCCCCCCCCCCCC(=O)NCCCC[C@H](N)C(=O)OC.Cl` here?
The Activity was “inactive”.

System: not listed separately
Assay: Toxicity in human erythrocytes assessed as hemolytic activity
Format: cell-based, Erythrocyte
Settings: not given
Method in brief: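 Erythrocytes washed three times in isotonic phosphate saline with 10 mmol/L glucose, pH 7.4, then exposed to surfactant for 10 min at room temperature with shaking and centrifuged. Supernatant A540 compared with water-lysed total-haemolysis controls. HC50 read from percent haemolysis versus concentration plots.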

Which IC50 does the source give for `CCCCCCCCCCCCCC(=O)NCCCC[C@H](N)C(=O)OC.Cl` here?
Its IC50 is 1230 µM.

For `CCCCCCCCCCCCCCCC(=O)NCCCC[C@H](N)C(=O)OC.Cl`, which IC50 is on record?
The IC50 was 1450 µM.

System: Candida albicans
Assay: Antimicrobial activity against Candida albicans at […] after 24 hrs
Format: functional, organism-based
Settings: not given

Which Activity does the source give for `CCCCCCCCCCCCCC(=O)NCCCC[C@H](N)C(=O)OC.Cl` here?
The Activity was “inactive”.

With `CCCCCCCCCCCCCCCC(=O)NCCCC[C@H](N)C(=O)OC.Cl` as the compound, how does the Activity read?
Its Activity is “inactive”.

System: Mycolicibacterium phlei
Assay: Antimicrobial activity against Mycobacterium phlei after 24 hrs
Format: functional
Settings: not given
Method in brief: as §1

With `CCCCCCCCCCCCCC(=O)NCCCC[C@H](N)C(=O)OC.Cl` as the compound, how does the MIC read?
The MIC was 78 µM.

For `CCCCCCCCCCCCCCCC(=O)NCCCC[C@H](N)C(=O)OC.Cl`, which MIC is on record?
Its MIC is 148 µM.

System: not listed separately
Assay: Dissociation constant, pKa of the compound
Format: physicochemical
Settings: not given
Method in brief: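 Apparent pKa calculated from pH measurements of surfactant solutions at concentrations that show antimicrobial activity.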

Which pKa does the source give for `CCCCCCCCCCCCCC(=O)NCCCC[C@H](N)C(=O)OC.Cl` here?
The pKa was 7.8.

System: Salmonella enterica subsp. enterica
Assay: Antimicrobial activity against Salmonella Typhimurium at […] after 24 hrs
Format: functional, organism-based
Settings: Salmonella enterica subsp. enterica serovar Typhimurium

Which Activity does the source give for `CCCCCCCCCCCCCC(=O)NCCCC[C@H](N)C(=O)OC.Cl` here?
The Activity was “inactive”.

For `CCCCCCCCCCCCCCCC(=O)NCCCC[C@H](N)C(=O)OC.Cl`, which Activity is on record?
Its Activity is “inactive”.

System: Bordetella bronchiseptica
Assay: Antimicrobial activity against Bordetella bronchiseptica at […] after 24 hrs
Format: functional, organism-based
Settings: not given

For `CCCCCCCCCCCCCC(=O)NCCCC[C@H](N)C(=O)OC.Cl`, which Activity is on record?
The Activity was “inactive”.

For `CCCCCCCCCCCCCCCC(=O)NCCCC[C@H](N)C(=O)OC.Cl`, which Activity is on record?
Its Activity is “inactive”.

System: Escherichia coli
Assay: Antimicrobial activity against Escherichia coli after 24 hrs
Format: functional
Settings: not given
Method in brief: as §1

Which MIC does the source give for hexadecyl trimethyl ammonium bromide here?
The MIC was 44 µM.

For `CCCCCCCCCCCCCC(=O)NCCCC[C@H](N)C(=O)OC.Cl`, which MIC is on record?
Its MIC is 157 µM.

System: Klebsiella pneumoniae
Assay: Antimicrobial activity against Klebsiella pneumoniae at […] after 24 hrs
Format: functional, organism-based
Settings: not given

For `CCCCCCCCCCCCCC(=O)NCCCC[C@H](N)C(=O)OC.Cl`, which Activity is on record?
The Activity was “inactive”.

For `CCCCCCCCCCCCCCCC(=O)NCCCC[C@H](N)C(=O)OC.Cl`, which Activity is on record?
Its Activity is “inactive”.

System: Escherichia coli
Assay: Antimicrobial activity against Escherichia coli at […] after 24 hrs
Format: functional, organism-based
Settings: not given

With `CCCCCCCCCCCCCCCC(=O)NCCCC[C@H](N)C(=O)OC.Cl` as the compound, how does the Activity read?
Its Activity is “inactive”.

System: Pseudomonas aeruginosa
Assay: Antimicrobial activity against Pseudomonas aeruginosa at […] after 24 hrs
Format: functional, organism-based
Settings: not given

For `CCCCCCCCCCCCCC(=O)NCCCC[C@H](N)C(=O)OC.Cl`, which Activity is on record?
The Activity was “inactive”.

With `CCCCCCCCCCCCCCCC(=O)NCCCC[C@H](N)C(=O)OC.Cl` as the compound, how does the Activity read?
The Activity was “inactive”.

System: Staphylococcus epidermidis
Assay: Antimicrobial activity against Staphylococcus epidermidis after 24 hrs
Format: functional
Settings: not given
Method in brief: as §1

Which MIC does the source give for hexadecyl trimethyl ammonium bromide here?
Its MIC is 10 µM.

Which MIC does the source give for `CCCCCCCCCCCCCC(=O)NCCCC[C@H](N)C(=O)OC.Cl` here?
The MIC was 157 µM.

With `CCCCCCCCCCCCCCCC(=O)NCCCC[C@H](N)C(=O)OC.Cl` as the compound, how does the MIC read?
Its MIC is 148 µM.

System: Serratia marcescens
Assay: Antimicrobial activity against Serratia marcescens at […] after 24 hrs
Format: functional, organism-based
Settings: not given

For `CCCCCCCCCCCCCC(=O)NCCCC[C@H](N)C(=O)OC.Cl`, which Activity is on record?
Its Activity is “inactive”.

For `CCCCCCCCCCCCCCCC(=O)NCCCC[C@H](N)C(=O)OC.Cl`, which Activity is on record?
Its Activity is “inactive”.

System: Bordetella bronchiseptica
Assay: Antimicrobial activity against Bordetella bronchiseptica after 24 hrs
Format: functional
Settings: not given
Method in brief: as §1

Which MIC does the source give for hexadecyl trimethyl ammonium bromide here?
The MIC was 20 µM.

System: not listed separately
Assay: Toxicity against Daphnia magna after 24 hrs by immobility assay
Settings: not given
Method in brief: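 Daphnia magna acute test using laboratory-bred animals no older than 24 h. Medium pH 8.0, hardness 250 mg/L as CaCO3 (Ca/Mg 4/1), dark, 20 °C. Four groups of five per concentration, ten concentrations in geometric series. Immobility at 24 h plotted on log-probability paper; IC50 with 95% confidence ranges.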

For `CCCCCCCCCCCCCC(=O)NCCCC[C@H](N)C(=O)OC.Cl`, which IC50 is on record?
Its IC50 is 7.3 µM.

System: Klebsiella pneumoniae
Assay: Antimicrobial activity against Klebsiella pneumoniae after 24 hrs
Format: functional
Settings: not given
Method in brief: as §1

With hexadecyl trimethyl ammonium bromide as the compound, how does the MIC read?
The MIC was 44 µM.

Reference: ChEMBL document CHEMBL1158367, “Cationic surfactants from lysine: synthesis, micellization and biological evaluation” (Eur J Med Chem, 2009)
